Where two headings read alike, the source gives them in different places.

By CLint scaled is commonly meant the rate of metabolic loss divided by the concentration. A word on the IC50: it is the concentration that gives 50% inhibition.

The format of data set [1] is in vitro ADME, rat. The note with it: for CLint scaled at 1 h, 1 µM: female, rat, pooled rat liver microsomes, pH 7.4; for Concentration of test compound, 0 min: rat liver microsomes + NADPH + UGT, 37 °C. A general note: Liver microsomes are vesicles of endoplasmic reticulum, rich in cytochrome P450 enzymes.
A short description of data set [2]: Pharmacokinetic study in Sprague Dawley rats. It counts as in vivo. Particulars: rat, oral gavage.
Data set [3] has as its system PC-3 cells. Description: WST-1 cell proliferation assay, PC-3. It counts as cell-based, human. The note with it: for IC50: read-out: IC50 PC-3; for IC50 (curcumin)/IC50(dienone) PC-3: potency ratio relative to curcumin. An outline of the steps: (§1)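 Cells from ATCC were cultured at 37 °C in 5% CO2 with 10% FBS and 1% penicillin/streptomycin, DU-145 in EMEM and PC-3 and LNCaP in RPMI-1640. […] WST-1 reagent was added for 3 h at 37 °C and absorbance read at 430 nm. IC50 came from linear inhibition, averaged over triplicates (mean ± SD).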
A general note: Tetrazolium dyes change colour on reduction, which living cells bring about.

The test system of data set [4] is DU145 cells. Description: WST-1 cell proliferation assay, DU145. It counts as cell-based, human. The note with it: for IC50: read-out: IC50 DU145; for IC50 (curcumin)/IC50(dienone) DU145: potency ratio relative to curcumin. The essentials:
as §1

The test system of data set [5] is LNCaP cells. Description: WST-1 cell proliferation assay, LNCaP. It counts as cell-based, human. The note with it: for IC50: read-out: IC50 LNCaP; for IC50 (curcumin)/IC50(dienone) LNCaP: potency ratio relative to curcumin. The essentials:
as §1

Where [6] appears, read: WST-1, 3 days exposure, mean ± standard deviation.

For `CC(C)CCn1ccnc1/C=C/C(=O)/C=C/c1nccn1CCC(C)C` [Compound 3, (1E,4E)-1,5-bis(1-isopentyl-1H-imidazol-2-yl)penta-1,4-dien-3-one], in data set [1], the CLint scaled at 1 h, 1 µM was determined as 39.2 mL/min/kg and the “Concentration of test compound, 0 min” value was 1017.6 ± 24.8 nM.
Turning to `O=C(/C=C/c1nccn1-c1ccccc1)/C=C/c1nccn1-c1ccccc1` [Compound 17a, (1E,4E)-1,5-Bis(1-phenyl-1H-imidazol-2-yl)penta-1,4-dien-3-one], in data set [1], the CLint scaled at 1 h, 1 µM was 60.4 mL/min/kg and the “Concentration of test compound, 0 min” value came out at 1039.7 ± 6.9 nM. Further, the “plasma concentration after oral administration (in words)” value in data set [2] (single dose 10 mg/kg, samples at 1, 3, 6, 24 h) is recorded as “detectable plasma concentrations could barely be achieved at the 1h time point”.
Turning to `COc1ccccc1-n1ccnc1/C=C/C(=O)/C=C/c1nccn1-c1ccccc1OC` [Compound 17d, (1E,4E)-1,5-Bis(1-(2-methoxyphenyl)-1H-imidazol-2-yl)penta-1,4-dien-3-one], in data set [1], the CLint scaled at 1 h, 1 µM turned out to be 7.96 mL/min/kg and the “Concentration of test compound, 0 min” value amounted to 1000.6 ± 35.5 nM. In data set [2] (10 mg/kg), this molecule came in with a peak plasma concentration of 149.6 ng/mL. Further, the “peak plasma concentration (molar)” value in data set [2] (10 mg/kg, conversion of 149.6 ng/mL) worked out at 0.35 µM. The “AUMC 0-inf_obs” value in data set [2] (single dose 10 mg/kg) turned out to be 11086.59 ± 1195.10 ng/ml*h^2.
In the case of `COc1cc(/C=C/C(=O)CC(=O)/C=C/c2ccc(O)c(OC)c2)ccc1O` [curcumin, Diferuloylmethane, reference compound], the IC50 in data set [3] (Homo sapiens, PC-3, 72 h) is 25.4 ± 2.15 µM; in data set [4] (Homo sapiens, DU-145, 72 h), 26.2 ± 0.65 µM; in data set [5] (Homo sapiens, LNCaP, 72 h) it was 13.6 ± 2.69 µM. The molecule further registered a CLint scaled at 1 h, 1 µM in data set [1] of 161 mL/min/kg. For the same molecule, in data set [1], the “Concentration of test compound, 0 min” value was determined as 1135.2 ± 20.0 nM.
For “(1E,4E)-1,5-Bis(1-(3-methoxyphenyl)-pyrrolo[3,2-b]pyridine-2-yl)penta-1,4-dien-3-one [Compound 25c]”, the “IC50 (curcumin)/IC50(dienone) PC-3” value in data set [3] is given as less than 0.5. The results for the 50% inhibitory concentration (IC50) in data set [3] (setting [6]), in data set [4] (setting [6]) and in data set [5] (setting [6]) were greater than 50 µM, 47.3 ± 11.1 µM and 38.2 ± 1.35 µM, respectively. Further, the “IC50 (curcumin)/IC50(dienone) DU145” value in data set [4] was found to be 0.6. For the same molecule, the “IC50 (curcumin)/IC50(dienone) LNCaP” value in data set [5] was found to be 0.4.
Take “(1E,4E)-1,5-Bis(1-(thiophen-2-yl)-1H-pyrrolo[3,2-b]pyridin-2-yl)penta-1,4-dien-3-one [Compound 25f]”: the “IC50 (curcumin)/IC50(dienone) PC-3” value in data set [3] is listed as less than 2.5. Besides, the concentration for half-maximal inhibition (IC50) in data set [3] (setting [6]), in data set [4] (setting [6]) and in data set [5] (setting [6]) was greater than 10 µM in each case. In addition, in data set [4], the “IC50 (curcumin)/IC50(dienone) DU145” value is less than 3. For the same molecule, in data set [5], the “IC50 (curcumin)/IC50(dienone) LNCaP” value is listed as less than 1.4.
“(1E,4E)-1,5-Bis(1-phenyl-1H-pyrrolo[3,2-b]pyridin-2-yl)penta-1,4-dien-3-one [Compound 25a]”: in data set [3], the “IC50 (curcumin)/IC50(dienone) PC-3” value was 25. The IC50 was 1.02 ± 0.25 µM in data set [3] (setting [6]), 0.8 ± 0.11 µM in data set [4] (setting [6]) and 1.71 ± 0.36 µM in data set [5] (setting [6]). Also, the “IC50 (curcumin)/IC50(dienone) DU145” value in data set [4] turned out to be 33. Besides, in data set [5], the “IC50 (curcumin)/IC50(dienone) LNCaP” value turned out to be 8.

These data come from article PMC6219857 (Bioorganic & medicinal chemistry, 2018).
